Measurements as given in ChEMBL document CHEMBL2434958, “Identification of a novel series of orexin receptor antagonists with a distinct effect on sleep architecture for the treatment of insomnia” (J Med Chem, 2013).
Active and inactive are the calls of the source. No cut-off for these calls is given here.

Experiments:
Mus musculus [1] = assay: Induction of sleep in C57BL/6 mouse assessed as increase in rapid eye movement at 50 mg/kg, po measured during 4 hrs by EEG/EMG analysis relative to vehicle-treated control; format: functional, organism-based; design: dose 50 mg/kg
Outline: (§1)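 Male C57Bl/6 mice with implanted cortical EEG screw electrodes and EMG, recovered 2 weeks, 12 h/12 h light/dark cycle. Crossover: vehicle (0.5% methylcellulose, 10 mL/kg po) on day 2, compound po on day 3, each given 5–15 min before lights-off. 23 h recordings; EEG filtered 0.3–30 Hz, EMG 5–30 Hz; 10 s epochs scored as wake, NREM or REM from EEG/EMG and infrared motility.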

[2] = Drug uptake in C57BL/6 mouse blood at 50 mg/kg after 1 hr by LC-MS/MS analysis; format: ADME, organism-based; design: dose 50 mg/kg; conditions: read-out: Drug uptake
Outline: (§2)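 Satellite PK group: oral gavage of 50 mg/kg suspended in 0.5% w/v methylcellulose in water, 10 mL/kg. Blood and brain taken after decapitation at 15 and 60 min post-dose, n = 3 mice per time point, stored at −20 °C. Brain homogenised in 2 mM KH₂PO₄; acetonitrile quench with internal standard; LC/MS/MS against six-level calibration curve. Mean ± SD reported.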

Mus musculus [3] = assay: Induction of sleep in C57BL/6 mouse assessed as increased rapid eye movement sleep proportion at 50 mg/kg, po measured during 1 hr by EEG/EMG analysis relative to vehicle-treated control; format: functional, organism-based; design: dose 50 mg/kg; outline: as §1
Mus musculus [4] = assay: Induction of sleep in C57BL/6 mouse assessed as increase in total sleep time at 50 mg/kg, po measured during first 4 hrs by EEG/EMG analysis relative to vehicle-treated control
Mus musculus [5] = assay: Induction of sleep in C57BL/6 mouse assessed as increase in non-rapid eye movement at 50 mg/kg, po measured during 4 hrs by EEG/EMG analysis relative to vehicle-treated control; format: functional, organism-based; design: dose 50 mg/kg; outline: as §1
[6] = molecular target: T1, Orexin/Hypocretin receptor type 1 (Mus musculus, UniProt P58307); assay: Antagonist activity at mouse OX1 receptor expressed in CHO cells assessed as inhibition of orexin A-induced Ca2+ accumulation after 1 hr by Fluo-4-AM staining-based FLIPR assay; format: functional, cell-based
T1 sequence (P58307 whole entry): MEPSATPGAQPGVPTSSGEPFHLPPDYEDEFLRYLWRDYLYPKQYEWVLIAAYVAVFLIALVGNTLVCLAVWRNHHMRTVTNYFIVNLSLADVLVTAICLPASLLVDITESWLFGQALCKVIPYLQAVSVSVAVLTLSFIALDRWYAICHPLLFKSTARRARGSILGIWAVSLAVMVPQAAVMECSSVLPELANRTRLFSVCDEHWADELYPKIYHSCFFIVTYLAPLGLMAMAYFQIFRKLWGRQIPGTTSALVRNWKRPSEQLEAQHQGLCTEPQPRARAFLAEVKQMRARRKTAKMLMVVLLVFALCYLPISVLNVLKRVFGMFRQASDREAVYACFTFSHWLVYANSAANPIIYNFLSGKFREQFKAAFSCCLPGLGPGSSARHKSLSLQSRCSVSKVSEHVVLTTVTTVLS

Brain [7] = assay: Drug uptake in C57BL/6 mouse brain at 50 mg/kg after 1 hr by LC-MS/MS analysis; format: ADME, organism-based; design: dose 50 mg/kg; conditions: in vivo; outline: as §2
Mus musculus [8] = assay: Effect on locomotion in C57BL/6 mouse assessed as reduction of motility at 50 mg/kg, po measured up to 4 hrs; format: functional, organism-based; design: dose 50 mg/kg
Outline: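 Mice habituated, then dosed orally immediately before lights-off (15:00, start of active phase); vehicle 0.5% methylcellulose in water. Inactivity = any minute with no infrared beam breaks. Per-animal difference between inactivity 15:00–19:00 post-dose and the same 4 h during habituation 24 h earlier. n = 6; one-way ANOVA with Dunnett's test versus vehicle.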

Brain [9] = assay: Fraction unbound in C57BL/6 mouse brain at 50 mg/kg, po after 1 hr by LC-MS/MS analysis; format: ADME, organism-based; design: dose 50 mg/kg, route oral; conditions: in vivo
Outline: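 Unbound fraction assessed in mouse brain homogenate by a slightly adapted literature method, measured separately from the dosed animals. Free brain level obtained by multiplying fraction unbound by brain concentration from the 50 mg/kg po satellite group at 60 min. Mean ± SD, n = 3.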

Orexin receptor type 2 = molecular target: T2, Orexin receptor type 2 (Mus musculus, UniProt P58308); assay: Antagonist activity at mouse OX2 receptor expressed in HEK cells assessed as inhibition of orexin A-induced Ca2+ accumulation after 1 hr by Fluo-4-AM staining-based FLIPR assay; format: functional, cell-based, HEK293
T2 sequence (P58308 whole entry): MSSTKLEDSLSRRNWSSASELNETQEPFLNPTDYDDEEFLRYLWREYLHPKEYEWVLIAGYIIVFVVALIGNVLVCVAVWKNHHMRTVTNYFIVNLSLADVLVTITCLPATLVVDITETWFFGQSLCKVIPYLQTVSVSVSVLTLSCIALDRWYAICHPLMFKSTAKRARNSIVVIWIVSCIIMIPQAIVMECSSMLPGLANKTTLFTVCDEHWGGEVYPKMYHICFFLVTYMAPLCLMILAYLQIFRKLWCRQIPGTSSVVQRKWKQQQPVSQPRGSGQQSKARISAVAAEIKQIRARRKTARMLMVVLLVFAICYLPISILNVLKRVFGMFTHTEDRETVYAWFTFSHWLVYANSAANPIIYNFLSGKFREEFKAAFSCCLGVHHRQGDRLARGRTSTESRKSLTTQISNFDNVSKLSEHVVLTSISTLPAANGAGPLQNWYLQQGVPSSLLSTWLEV

Structure (SMILES): Cc1ccc(-n2nccn2)c(C(=O)N2CCN(c3nc4cc(Cl)ccc4o3)CC[C@H]2C)c1 [SUVOREXANT]
- Activity (Mus musculus [1]): Active
- concentration at 1 h [2]: 10.5 µM
- Activity (Mus musculus [3]): Active
- Activity (Mus musculus [4]): Active
- Activity (Mus musculus [5]): Active
- Ki [6]: 1.7 nM
- Drug uptake (Brain [7]): 10329 pmol/g
- Activity (Mus musculus [8]): Active
- Fu (Brain [9]): 0.65%
- Ki (Orexin receptor type 2): 8.71 nM
